This note sets out measurements from ChEMBL document CHEMBL4184325, “Discovery of 4,7-Diamino-5-(4-phenoxyphenyl)-6-methylene-pyrimido[5,4- b]pyrrolizines as Novel Bruton's Tyrosine Kinase Inhibitors” (J Med Chem, 2018).

In data set [1] the target is T1, Tyrosine-protein kinase BTK (Homo sapiens, UniProt Q06187). Nature of the data set: Inhibition of recombinant human BTK using Poly(Glu, Tyr) 4:1 as substrate after 1 hr by ELISA. (In general: ELISA stands for enzyme-linked immunosorbent assay.)
T1 sequence (Q06187 whole entry): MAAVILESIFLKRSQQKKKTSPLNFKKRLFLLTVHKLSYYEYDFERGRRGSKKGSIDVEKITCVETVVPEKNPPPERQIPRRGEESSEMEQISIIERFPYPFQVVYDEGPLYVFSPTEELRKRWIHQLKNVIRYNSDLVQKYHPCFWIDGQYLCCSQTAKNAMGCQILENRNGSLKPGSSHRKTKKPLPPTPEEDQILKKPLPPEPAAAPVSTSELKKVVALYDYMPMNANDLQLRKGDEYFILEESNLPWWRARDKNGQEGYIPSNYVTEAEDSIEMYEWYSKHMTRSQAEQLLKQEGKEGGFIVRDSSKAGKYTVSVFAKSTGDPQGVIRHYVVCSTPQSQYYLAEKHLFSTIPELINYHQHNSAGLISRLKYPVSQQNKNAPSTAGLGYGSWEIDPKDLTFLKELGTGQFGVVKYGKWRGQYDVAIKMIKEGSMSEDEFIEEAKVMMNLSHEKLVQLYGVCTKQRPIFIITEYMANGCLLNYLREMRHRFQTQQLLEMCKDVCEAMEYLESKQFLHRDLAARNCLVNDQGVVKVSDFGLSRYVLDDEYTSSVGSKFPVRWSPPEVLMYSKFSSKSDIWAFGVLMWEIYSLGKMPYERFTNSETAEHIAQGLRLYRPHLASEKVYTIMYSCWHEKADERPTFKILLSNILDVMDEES
The nature of data set [2]: Tmax in rat at 3 mg/kg, po. As to conditions: in vivo. It counts as ADME, organism-based. Put shortly: (§1)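 Rats were given compound at 1 mg/kg iv or 3 mg/kg po. Vehicle was DMSO, Tween 80 and normal saline. Values are the average of three determinations.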
Data set [3] concerns Rattus norvegicus. Nature of the data set: Oral bioavailability in rat at 3 mg/kg. Format: ADME, organism-based. The following applies: in vivo. Put shortly:
as §1

The nature of data set [4]: Drug metabolism in mouse liver microsomes assessed as (S)-N-(4-amino-5-(4-(4-hydroxyphenoxy)phenyl)-6-methylene-7,8-dihydro-6H-pyrimido[5,4-b]pyrrolizin-7-yl)acrylamide formation after 3 hrs. Format: ADME, microsome. On the technique in general: Microsomes from liver hold many membrane-bound enzymes, among them those of drug oxidation.
The nature of data set [5]: Drug metabolism in human liver microsomes assessed as (S,E)-N-(4-amino-6-methylene-5-(4-phenoxyphenyl)-7,8-dihydro-6H-pyrimido[5,4-b]pyrrolizin-7-yl)-3-hydroxyacrylamide formation after 3 hrs. It counts as ADME, microsome.
A short description of data set [6]: Drug metabolism in rat liver microsomes assessed as N-((S)-4-amino-6-methylene-5-(4-phenoxyphenyl)-7,8-dihydro-6H-pyrimido[5,4-b]pyrrolizin-7-yl)-2,3-dihydroxypropanamide formation after 3 hrs. Format: ADME, microsome.
Data set [7] in a line: Drug metabolism in human liver microsomes assessed as N-((S)-4-amino-6-methylene-5-(4-phenoxyphenyl)-7,8-dihydro-6H-pyrimido[5,4-b]pyrrolizin-7-yl)-2,3-dihydroxypropanamide formation after 3 hrs. It counts as ADME, microsome.
In data set [8] the target is Epidermal growth factor receptor (Homo sapiens, UniProt P00533). Kind of data set: Inhibition of recombinant human EGFR using Poly(Glu, Tyr) 4:1 as substrate after 1 hr by ELISA. A digest of the protocol:
(§2)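 Kinase activity was measured by ELISA on wells precoated with 20 µg/mL poly(Glu,Tyr) 4:1. Enzyme was incubated with compound in 50 mM HEPES pH 7.4, 20 mM MgCl2, 0.1 mM MnCl2, 0.2 mM Na3VO4, 1 mM DTT with 5 µM ATP at 37 °C for 1 h. Phosphotyrosine was detected with PY99 antibody, HRP secondary and OPD, read at A492. IC50 is the mean of duplicates.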

For data set [9], the target named is Proto-oncogene tyrosine-protein kinase receptor Ret (Homo sapiens, UniProt P07949). Kind of data set: Inhibition of recombinant human RET using Poly(Glu, Tyr) 4:1 as substrate after 1 hr by ELISA.
Sequence of Proto-oncogene tyrosine-protein kinase receptor Ret (P07949 whole entry): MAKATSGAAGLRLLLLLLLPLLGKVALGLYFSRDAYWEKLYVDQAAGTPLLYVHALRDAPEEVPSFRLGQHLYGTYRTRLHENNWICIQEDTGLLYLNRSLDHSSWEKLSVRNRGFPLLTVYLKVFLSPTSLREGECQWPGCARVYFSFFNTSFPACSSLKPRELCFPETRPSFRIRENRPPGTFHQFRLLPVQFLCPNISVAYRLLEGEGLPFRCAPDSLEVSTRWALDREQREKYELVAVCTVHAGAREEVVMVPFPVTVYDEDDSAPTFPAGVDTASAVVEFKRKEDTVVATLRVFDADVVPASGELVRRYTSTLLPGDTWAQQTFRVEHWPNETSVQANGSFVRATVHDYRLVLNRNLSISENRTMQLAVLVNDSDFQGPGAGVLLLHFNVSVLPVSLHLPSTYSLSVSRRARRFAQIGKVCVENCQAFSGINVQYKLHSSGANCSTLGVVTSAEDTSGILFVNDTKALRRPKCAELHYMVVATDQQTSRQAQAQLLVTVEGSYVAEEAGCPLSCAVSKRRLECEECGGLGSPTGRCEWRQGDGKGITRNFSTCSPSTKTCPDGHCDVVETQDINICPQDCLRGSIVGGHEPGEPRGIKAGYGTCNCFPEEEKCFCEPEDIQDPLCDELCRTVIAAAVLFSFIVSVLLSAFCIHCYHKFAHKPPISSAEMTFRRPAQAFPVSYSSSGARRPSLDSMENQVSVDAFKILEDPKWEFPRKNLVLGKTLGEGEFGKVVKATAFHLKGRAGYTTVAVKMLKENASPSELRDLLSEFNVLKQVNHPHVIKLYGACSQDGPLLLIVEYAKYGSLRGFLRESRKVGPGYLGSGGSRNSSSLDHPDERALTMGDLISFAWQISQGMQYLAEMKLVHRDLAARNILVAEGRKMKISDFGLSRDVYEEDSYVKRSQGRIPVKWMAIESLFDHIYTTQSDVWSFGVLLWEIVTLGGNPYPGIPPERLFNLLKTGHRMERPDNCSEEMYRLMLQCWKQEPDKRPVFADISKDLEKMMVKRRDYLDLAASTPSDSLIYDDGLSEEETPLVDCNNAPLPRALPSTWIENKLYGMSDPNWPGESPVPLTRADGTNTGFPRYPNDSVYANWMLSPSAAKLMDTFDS
The target of data set [10] is Platelet-derived growth factor receptor beta (Homo sapiens, UniProt P09619). Kind of data set: Inhibition of recombinant human PDGFR-beta using Poly(Glu, Tyr) 4:1 as substrate after 1 hr by ELISA.
Sequence of Platelet-derived growth factor receptor beta (P09619 whole entry): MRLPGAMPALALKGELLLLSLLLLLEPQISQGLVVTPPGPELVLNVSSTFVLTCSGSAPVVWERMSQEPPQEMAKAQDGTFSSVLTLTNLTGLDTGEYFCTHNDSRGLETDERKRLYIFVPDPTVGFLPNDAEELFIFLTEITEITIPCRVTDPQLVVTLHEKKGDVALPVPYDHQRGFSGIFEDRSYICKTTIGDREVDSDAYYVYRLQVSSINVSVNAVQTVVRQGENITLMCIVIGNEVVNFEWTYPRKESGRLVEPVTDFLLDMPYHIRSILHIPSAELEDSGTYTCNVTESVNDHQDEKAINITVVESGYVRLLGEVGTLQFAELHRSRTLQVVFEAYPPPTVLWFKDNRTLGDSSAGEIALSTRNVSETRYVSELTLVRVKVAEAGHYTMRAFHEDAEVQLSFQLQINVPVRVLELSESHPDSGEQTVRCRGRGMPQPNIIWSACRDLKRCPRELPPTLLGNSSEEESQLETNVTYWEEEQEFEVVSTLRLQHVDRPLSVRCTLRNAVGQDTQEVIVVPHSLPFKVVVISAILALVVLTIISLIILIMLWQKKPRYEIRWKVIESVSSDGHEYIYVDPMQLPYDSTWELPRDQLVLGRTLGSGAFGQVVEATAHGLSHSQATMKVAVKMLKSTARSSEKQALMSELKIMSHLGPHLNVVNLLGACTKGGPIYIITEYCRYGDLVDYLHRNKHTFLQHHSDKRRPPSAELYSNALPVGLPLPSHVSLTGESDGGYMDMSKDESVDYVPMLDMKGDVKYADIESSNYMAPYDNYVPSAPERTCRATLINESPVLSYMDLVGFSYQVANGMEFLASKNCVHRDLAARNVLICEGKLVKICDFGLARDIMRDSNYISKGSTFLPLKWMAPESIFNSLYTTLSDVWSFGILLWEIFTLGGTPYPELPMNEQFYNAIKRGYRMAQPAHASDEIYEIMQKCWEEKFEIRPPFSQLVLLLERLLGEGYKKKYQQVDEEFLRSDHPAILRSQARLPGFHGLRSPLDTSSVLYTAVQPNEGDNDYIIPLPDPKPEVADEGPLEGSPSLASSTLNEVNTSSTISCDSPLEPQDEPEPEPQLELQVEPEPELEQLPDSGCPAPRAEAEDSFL
Data set [11] deals with Ephrin type-A receptor 2 (Homo sapiens, UniProt P29317). Kind of data set: Inhibition of recombinant human EPHA2 using Poly(Glu, Tyr) 4:1 as substrate after 1 hr by ELISA.
In data set [12] the target is Macrophage colony-stimulating factor 1 receptor (Homo sapiens, UniProt P07333). Kind of data set: Inhibition of recombinant human CSF1R using Poly(Glu, Tyr) 4:1 as substrate after 1 hr by ELISA. A digest of the protocol:
as §2

In data set [13] the target is T1, Tyrosine-protein kinase BTK. Kind of data set: Inhibition of BTK autophosphorylation at Y223 in human TMD8 cells after 4 hrs by Western blot method. On the technique in general: Immunoblotting shows a protein as a band on a membrane.
Data set [14] relates to TMD8. Nature of the data set: Cell cycle arrest in human TMD8 cells assessed as accumulation at G2 phase at 1 nM after 48 hrs by propidium iodide staining-based flow cytometric method (reference value: 14.53%). Format: functional.
Data set [15] has as its system TMD8. Nature of the data set: Cell cycle arrest in human TMD8 cells assessed as accumulation at S phase at 1 nM after 48 hrs by propidium iodide staining-based flow cytometric method (reference value: 34.15%). Format: functional.
In data set [16] the test system is TMD8. Nature of the data set: Cell cycle arrest in human TMD8 cells assessed as accumulation at G2 phase at 10 nM after 48 hrs by propidium iodide staining-based flow cytometric method (reference value: 14.53%). It counts as functional. A digest of the protocol: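 TMD8 cells in RPMI-1640 with FBS, 37 °C, 5% CO2, treated at indicated concentrations for 48 h; permeabilized cells stained with propidium iodide and analysed by flow cytometry for cell-cycle phase distribution. Three independent experiments, mean ± SD.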

Data set [17] deals with TMD8. Nature of the data set: Cell cycle arrest in human TMD8 cells assessed as accumulation at G1 phase at 100 nM after 48 hrs by propidium iodide staining-based flow cytometric method (reference value: 51.33%). Format: functional.
Data set [18] concerns TMD8. Kind of data set: Cell cycle arrest in human TMD8 cells assessed as accumulation at S phase at 100 nM after 48 hrs by propidium iodide staining-based flow cytometric method (reference value: 34.15%). Format: functional.
The subject of data set [19] is TMD8. Kind of data set: Induction of apoptosis in human TMD8 cells assessed as early apoptotic cells at 10 nM after 72 hrs by Annexin-FITC/propidium iodide staining-based flow cytometric method (reference value: 7.98%). Format: functional.
Data set [20] relates to TMD8. Kind of data set: Induction of apoptosis in human TMD8 cells assessed as late apoptotic cells at 10 nM after 72 hrs by Annexin-FITC/propidium iodide staining-based flow cytometric method (reference value: 3.2%). Format: functional.
Data set [21] deals with TMD8. Nature of the data set: Induction of apoptosis in human TMD8 cells assessed as late apoptotic cells at 100 nM after 72 hrs by Annexin-FITC/propidium iodide staining-based flow cytometric method (reference value: 3.2%). Format: functional.
The subject of data set [22] is TMD8. Nature of the data set: Induction of apoptosis in human TMD8 cells assessed as early apoptotic cells at 1000 nM after 72 hrs by Annexin-FITC/propidium iodide staining-based flow cytometric method (reference value: 7.98%). Format: functional.
Data set [23] deals with TMD8. Nature of the data set: Induction of apoptosis in human TMD8 cells after 72 hrs by Annexin-FITC/propidium iodide staining-based flow cytometric method. It counts as functional, cell-based.
Data set [24] concerns Mus musculus. Nature of the data set: In vivo inhibition of BTK autophosphorylation at Y223 in human TMD8 cells xenografted in CB17 SCID nude mouse at 15 mg/kg, […] by Western blot method. It counts as functional, organism-based.

Activity calls are given as the source filed them. The rule behind the calls is not given here.

Sequence of Epidermal growth factor receptor (P00533 whole entry): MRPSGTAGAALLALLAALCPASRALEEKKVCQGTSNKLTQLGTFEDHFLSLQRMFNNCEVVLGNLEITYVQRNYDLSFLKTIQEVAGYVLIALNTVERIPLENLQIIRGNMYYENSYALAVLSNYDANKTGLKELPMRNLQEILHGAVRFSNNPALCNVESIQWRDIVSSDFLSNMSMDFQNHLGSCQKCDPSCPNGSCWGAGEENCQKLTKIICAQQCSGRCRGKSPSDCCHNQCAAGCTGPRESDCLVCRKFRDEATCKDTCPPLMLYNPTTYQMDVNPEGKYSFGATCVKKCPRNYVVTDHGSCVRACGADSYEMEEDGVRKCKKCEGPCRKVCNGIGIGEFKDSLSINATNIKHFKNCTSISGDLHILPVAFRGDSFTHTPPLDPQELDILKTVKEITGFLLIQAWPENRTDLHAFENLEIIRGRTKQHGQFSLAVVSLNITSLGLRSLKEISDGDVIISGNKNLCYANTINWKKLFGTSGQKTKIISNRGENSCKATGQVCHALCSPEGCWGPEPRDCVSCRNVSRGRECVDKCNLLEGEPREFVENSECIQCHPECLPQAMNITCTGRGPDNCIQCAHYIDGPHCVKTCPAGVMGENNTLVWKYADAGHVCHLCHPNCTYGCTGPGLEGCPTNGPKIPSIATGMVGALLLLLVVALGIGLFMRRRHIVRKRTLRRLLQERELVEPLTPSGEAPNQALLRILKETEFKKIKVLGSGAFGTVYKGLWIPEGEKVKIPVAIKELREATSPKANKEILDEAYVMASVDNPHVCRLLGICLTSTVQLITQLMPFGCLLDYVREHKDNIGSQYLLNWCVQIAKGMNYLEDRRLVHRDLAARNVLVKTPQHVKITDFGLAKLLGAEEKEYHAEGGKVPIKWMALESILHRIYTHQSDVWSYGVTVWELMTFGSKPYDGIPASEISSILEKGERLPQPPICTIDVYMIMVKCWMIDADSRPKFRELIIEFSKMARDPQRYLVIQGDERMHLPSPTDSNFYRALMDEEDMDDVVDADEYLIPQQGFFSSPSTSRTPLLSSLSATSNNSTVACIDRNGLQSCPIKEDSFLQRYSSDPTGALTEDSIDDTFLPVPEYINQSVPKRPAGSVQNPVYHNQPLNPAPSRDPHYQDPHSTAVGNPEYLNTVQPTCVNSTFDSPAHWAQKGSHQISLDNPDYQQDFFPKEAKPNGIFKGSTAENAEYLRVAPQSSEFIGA
Sequence of Macrophage colony-stimulating factor 1 receptor (P07333 whole entry): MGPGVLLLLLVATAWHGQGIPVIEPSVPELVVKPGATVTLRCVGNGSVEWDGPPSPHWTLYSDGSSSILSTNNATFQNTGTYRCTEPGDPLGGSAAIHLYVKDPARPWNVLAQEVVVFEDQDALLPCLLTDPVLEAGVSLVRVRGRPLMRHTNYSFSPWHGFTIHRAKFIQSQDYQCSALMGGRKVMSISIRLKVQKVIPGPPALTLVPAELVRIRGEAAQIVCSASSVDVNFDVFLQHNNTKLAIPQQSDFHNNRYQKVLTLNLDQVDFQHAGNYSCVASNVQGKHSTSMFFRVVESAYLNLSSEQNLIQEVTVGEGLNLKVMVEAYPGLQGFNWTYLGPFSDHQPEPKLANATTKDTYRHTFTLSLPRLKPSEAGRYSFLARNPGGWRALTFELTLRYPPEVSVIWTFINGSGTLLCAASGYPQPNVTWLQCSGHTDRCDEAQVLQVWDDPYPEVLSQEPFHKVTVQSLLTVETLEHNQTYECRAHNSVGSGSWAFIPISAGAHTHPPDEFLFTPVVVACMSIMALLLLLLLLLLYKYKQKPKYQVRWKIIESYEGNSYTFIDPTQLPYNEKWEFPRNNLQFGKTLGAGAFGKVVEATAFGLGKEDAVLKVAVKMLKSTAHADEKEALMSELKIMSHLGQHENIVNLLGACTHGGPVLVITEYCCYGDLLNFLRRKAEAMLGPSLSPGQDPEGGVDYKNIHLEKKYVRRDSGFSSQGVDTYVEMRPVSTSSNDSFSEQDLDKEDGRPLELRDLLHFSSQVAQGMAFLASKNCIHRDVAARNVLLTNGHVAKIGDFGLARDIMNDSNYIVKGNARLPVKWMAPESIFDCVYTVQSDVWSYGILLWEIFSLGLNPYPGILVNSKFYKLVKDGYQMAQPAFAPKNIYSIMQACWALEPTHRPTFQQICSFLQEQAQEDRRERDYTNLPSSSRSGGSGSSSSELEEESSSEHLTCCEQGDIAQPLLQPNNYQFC

For orientation: IC50 means the midpoint of a concentration-inhibition curve. The term Tmax denotes the time at which the peak concentration occurs. Consider `C=CC(=O)N[C@@H]1Cn2c(c(-c3ccc(Oc4ccccc4)cc3)c3c(N)ncnc32)C1=C`, for which the half-maximal inhibitory concentration (IC50) in [1] was 0.4 nM; in data set [8], 1.3 nM; in data set [9], 20.3 nM; in [10] it was 215 nM; in [11] it was above 1000 nM; in [12], above 1000 nM. Further, the IC50 in data set [13] is below 10 nM. The Tmax in data set [2] worked out at 15 min. Further, in data set [3], the F came out at 18.3%. Moreover, the Drug metabolism result in data set [4], in data set [5], in [6] and in [7] was “Metabolite_Detected” each time. Moreover, the Activity in data set [14] was determined as 17.32%; in data set [15], 25.22%; in data set [16], 11.12%; in data set [17] it was 77.17%; in [18], 12.79%; in data set [19], 27.6%. The Activity was 12.5% in data set [20], 14.8% in data set [21], 51.1% in [22] and “Dose-dependent effect” in [23]. Further, the inhibition entry in [24] is “Active”.
